{
  "source": "ChEMBL document CHEMBL3045665",
  "about": "“Synthesis and in vitro antiproliferative activity of novel (4-chloro- and 4-acyloxy-2-butynyl)thioquinolines” (2011)",
  "assay_type_in_all_cases": "functional",
  "key": {"[1]": {"assay": "Antiproliferative activity against Homo sapiens (human) SW707 cells after 72 hr", "conditions": "SW707, 72 h, read-out: ID50 (the source's name)", "how_it_was_run": "(§1)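 Cells in opti-MEM with 2 mM glutamine, streptomycin, penicillin and 5% FCS at 37°C and 5% CO2. Plated at 10^4 cells/well 24 h before treatment, then exposed 72 h to 0.1–100 µg/ml (1 mg/ml stock in 10% DMSO, diluted in medium). Cells fixed with cold 50% TCA, stained with 0.4% SRB, dye extracted in 10 mM Tris, OD 540 nm. ID50 versus untreated control. Triplicates, 3–5 experiments.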"}, "T47D": {"test_system": "T47D", "assay": "Antiproliferative activity against Homo sapiens (human) T47D cells after 72 hr", "conditions": "read-out: ID50 (the source's name)", "how_it_was_run": "as §1"}, "B16": {"test_system": "B16", "assay": "Antiproliferative activity against Mus musculus (mouse) B16 cells after 72 hr", "conditions": "B16, 72 h, read-out: ID50 (the source's name)", "how_it_was_run": "as §1"}, "CCRF-CEM": {"test_system": "CCRF-CEM", "assay": "Antiproliferative activity against Homo sapiens (human) CCRF-CEM cells after 72 hr", "conditions": "read-out: ID50 (the source's name)", "how_it_was_run": "(§2)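 Leukemia cells were grown in suspension in opti-MEM with 2 mM glutamine, antibiotics and 5% FCS (37°C, 5% CO2) and seeded at 10^4 cells/well 24 h beforehand. They were exposed 72 h to 0.1–100 µg/ml (1 mg/ml stock in 10% DMSO). MTT was added for the final 3–4 h, followed by SDS/DMF lysis for 24 h and OD at 570 nm. ID50 is relative to untreated control; triplicates, 3–5 experiments.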"}, "P388": {"test_system": "P388", "assay": "Antiproliferative activity against Mus musculus (mouse) P388 cells after 72 hr", "conditions": "P388, 72 h, read-out: ID50 (the source's name)", "how_it_was_run": "as §2"}},
  "data": [
    {"molecule": "OCC#CCSc1cnc2ccccc2c1[Se]CC#CCCl", "values": [
      {"measurement": "IC50", "setting": "[1]", "result": 3.3, "unit": "µg/mL"},
      {"measurement": "IC50", "setting": "T47D", "result": 1.7, "unit": "µg/mL"},
      {"measurement": "IC50", "setting": "B16", "result": 3.8, "unit": "µg/mL"},
      {"measurement": "IC50", "setting": "CCRF-CEM", "result": 2.6, "unit": "µg/mL"},
      {"measurement": "IC50", "setting": "P388", "result": 2, "unit": "µg/mL"}
    ]},
    {"molecule": "CSc1cnc2ccccc2c1SCC#CCOC(=O)c1ccccc1", "values": [
      {"measurement": "IC50", "setting": "B16", "result": 17.8, "unit": "µg/mL"},
      {"measurement": "IC50", "setting": "CCRF-CEM", "result": 22.2, "unit": "µg/mL"}
    ]},
    {"molecule": "C#CCSc1cnc2ccccc2c1[Se]CC#CCCl", "values": [
      {"measurement": "IC50", "setting": "[1]", "result": 3.2, "unit": "µg/mL"},
      {"measurement": "IC50", "setting": "T47D", "result": 0.4, "unit": "µg/mL"},
      {"measurement": "IC50", "setting": "B16", "result": 7.1, "unit": "µg/mL"},
      {"measurement": "IC50", "setting": "CCRF-CEM", "result": 1.8, "unit": "µg/mL"},
      {"measurement": "IC50", "setting": "P388", "result": 0.8, "unit": "µg/mL"}
    ]},
    {"molecule": "CSc1cnc2ccccc2c1SCC#CCOC(=O)/C=C/c1ccccc1", "values": [
      {"measurement": "IC50", "setting": "[1]", "result": 66.6, "unit": "µg/mL"},
      {"measurement": "IC50", "setting": "T47D", "result": 71.9, "unit": "µg/mL"},
      {"measurement": "IC50", "setting": "B16", "result": 9.4, "unit": "µg/mL"},
      {"measurement": "IC50", "setting": "CCRF-CEM", "result": 18.1, "unit": "µg/mL"}
    ]},
    {"molecule": "CSc1cnc2ccccc2c1SCC#CCOC(=O)c1ccccc1C(=O)O", "values": [
      {"measurement": "IC50", "setting": "[1]", "result": 28.1, "unit": "µg/mL"},
      {"measurement": "IC50", "setting": "T47D", "result": 36.1, "unit": "µg/mL"},
      {"measurement": "IC50", "setting": "B16", "result": 18.1, "unit": "µg/mL"},
      {"measurement": "IC50", "setting": "CCRF-CEM", "result": 14.5, "unit": "µg/mL"},
      {"measurement": "IC50", "setting": "P388", "result": 35, "unit": "µg/mL"}
    ]},
    {"molecule": "CSc1cnc2ccccc2c1[Se]CC#CCCl", "values": [
      {"measurement": "IC50", "setting": "[1]", "result": 3.2, "unit": "µg/mL"},
      {"measurement": "IC50", "setting": "T47D", "result": 0.7, "unit": "µg/mL"},
      {"measurement": "IC50", "setting": "B16", "result": 3.5, "unit": "µg/mL"},
      {"measurement": "IC50", "setting": "CCRF-CEM", "result": 1.7, "unit": "µg/mL"},
      {"measurement": "IC50", "setting": "P388", "result": 0.4, "unit": "µg/mL"}
    ]},
    {"molecule": "CSc1cnc2ccccc2c1[Se]CC#CCOC(=O)/C=C/c1ccccc1", "values": [
      {"measurement": "IC50", "setting": "[1]", "result": 4.7, "unit": "µg/mL"},
      {"measurement": "IC50", "setting": "T47D", "result": 4.3, "unit": "µg/mL"},
      {"measurement": "IC50", "setting": "B16", "result": 3.1, "unit": "µg/mL"},
      {"measurement": "IC50", "setting": "CCRF-CEM", "result": 17.8, "unit": "µg/mL"},
      {"measurement": "IC50", "setting": "P388", "result": 43.9, "unit": "µg/mL"}
    ]},
    {"molecule": "CSc1cnc2ccccc2c1[Se]CC#CCOC(=O)c1ccccc1", "values": [
      {"measurement": "IC50", "setting": "[1]", "result": 3.6, "unit": "µg/mL"},
      {"measurement": "IC50", "setting": "T47D", "result": 2.2, "unit": "µg/mL"},
      {"measurement": "IC50", "setting": "B16", "result": 2.1, "unit": "µg/mL"},
      {"measurement": "IC50", "setting": "CCRF-CEM", "result": 1.9, "unit": "µg/mL"},
      {"measurement": "IC50", "setting": "P388", "result": 3.5, "unit": "µg/mL"}
    ]},
    {"molecule": "CSc1cnc2ccccc2c1[Se]CC#CCOC(=O)c1ccccc1C(=O)O", "values": [
      {"measurement": "IC50", "setting": "[1]", "result": 3.7, "unit": "µg/mL"},
      {"measurement": "IC50", "setting": "T47D", "result": 3.2, "unit": "µg/mL"},
      {"measurement": "IC50", "setting": "B16", "result": 3.1, "unit": "µg/mL"},
      {"measurement": "IC50", "setting": "CCRF-CEM", "result": 4, "unit": "µg/mL"},
      {"measurement": "IC50", "setting": "P388", "result": 19.1, "unit": "µg/mL"}
    ]},
    {"molecule": "CCOC(=O)OCC#CCSc1c(SC)cnc2ccccc12", "values": [
      {"measurement": "IC50", "setting": "[1]", "result": 33.1, "unit": "µg/mL"},
      {"measurement": "IC50", "setting": "T47D", "result": 34.2, "unit": "µg/mL"},
      {"measurement": "IC50", "setting": "B16", "result": 5.5, "unit": "µg/mL"},
      {"measurement": "IC50", "setting": "CCRF-CEM", "result": 13.2, "unit": "µg/mL"},
      {"measurement": "IC50", "setting": "P388", "result": 34.7, "unit": "µg/mL"}
    ]},
    {"molecule": "C#CCSc1cnc2ccccc2c1SCC#CCOC(=O)/C=C/c1ccccc1", "values": [
      {"measurement": "IC50", "setting": "B16", "result": 14.7, "unit": "µg/mL"},
      {"measurement": "IC50", "setting": "CCRF-CEM", "result": 50.9, "unit": "µg/mL"}
    ]},
    {"molecule": "O=C(O)c1ccccc1C(=O)OCC#CCSc1cnc2ccccc2c1Cl", "values": [
      {"measurement": "IC50", "setting": "B16", "result": 53.8, "unit": "µg/mL"}
    ]},
    {"molecule": "O=C(/C=C/c1ccccc1)OCC#CCSc1cnc2ccccc2c1Cl", "values": [
      {"measurement": "IC50", "setting": "[1]", "result": 48.8, "unit": "µg/mL"},
      {"measurement": "IC50", "setting": "T47D", "result": 22.8, "unit": "µg/mL"},
      {"measurement": "IC50", "setting": "B16", "result": 11.4, "unit": "µg/mL"},
      {"measurement": "IC50", "setting": "CCRF-CEM", "result": 15.4, "unit": "µg/mL"},
      {"measurement": "IC50", "setting": "P388", "result": 32.8, "unit": "µg/mL"}
    ]},
    {"molecule": "CSc1cnc2ccccc2c1SCC#CCCl", "values": [
      {"measurement": "IC50", "setting": "[1]", "result": 3.7, "unit": "µg/mL"},
      {"measurement": "IC50", "setting": "T47D", "result": 3.9, "unit": "µg/mL"},
      {"measurement": "IC50", "setting": "B16", "result": 16.9, "unit": "µg/mL"},
      {"measurement": "IC50", "setting": "CCRF-CEM", "result": 2.5, "unit": "µg/mL"},
      {"measurement": "IC50", "setting": "P388", "result": 2.7, "unit": "µg/mL"}
    ]},
    {"molecule": "ClCC#CCSc1cnc2ccccc2c1Cl", "values": [
      {"measurement": "IC50", "setting": "[1]", "result": 3.3, "unit": "µg/mL"},
      {"measurement": "IC50", "setting": "T47D", "result": 3.2, "unit": "µg/mL"},
      {"measurement": "IC50", "setting": "B16", "result": 4, "unit": "µg/mL"},
      {"measurement": "IC50", "setting": "CCRF-CEM", "result": 3.7, "unit": "µg/mL"},
      {"measurement": "IC50", "setting": "P388", "result": 13.4, "unit": "µg/mL"}
    ]},
    {"molecule": "OCC#CCSc1cnc2ccccc2c1SCC#CCCl", "values": [
      {"measurement": "IC50", "setting": "[1]", "result": 19.8, "unit": "µg/mL"},
      {"measurement": "IC50", "setting": "T47D", "result": 5.3, "unit": "µg/mL"},
      {"measurement": "IC50", "setting": "B16", "result": 43.4, "unit": "µg/mL"},
      {"measurement": "IC50", "setting": "CCRF-CEM", "result": 3.3, "unit": "µg/mL"},
      {"measurement": "IC50", "setting": "P388", "result": 5.1, "unit": "µg/mL"}
    ]},
    {"molecule": "C#CCSc1cnc2ccccc2c1SCC#CCCl", "values": [
      {"measurement": "IC50", "setting": "[1]", "result": 12.9, "unit": "µg/mL"},
      {"measurement": "IC50", "setting": "T47D", "result": 5.8, "unit": "µg/mL"},
      {"measurement": "IC50", "setting": "B16", "result": 52.8, "unit": "µg/mL"},
      {"measurement": "IC50", "setting": "CCRF-CEM", "result": 2.9, "unit": "µg/mL"},
      {"measurement": "IC50", "setting": "P388", "result": 3, "unit": "µg/mL"}
    ]}
  ]
}
